This note sets out measurements from ChEMBL document CHEMBL4622977, “A CNS-Targeting Prodrug Strategy for Nuclear Receptor Modulators” (J Med Chem, 2020).

The source made the active and inactive calls. No cut-off for these calls is given here.

A short description of data set [1]: Brain to serum concentration ratio, Kp of the compound in C57BL/6 mouse assessed as 2-(4-(4-hydroxy-3-isopropyl-5-((4-nitrophenyl)ethynyl)-benzyl)-3,5-dimethylphenoxy)acetic acid level at 9.14 umol/kg, ip by LC-MS/MS analysis. The data set is classed as ADME, organism-based. In short, it runs like this: (§1)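 Brain-to-serum ratio Kp was calculated from brain and serum parent-drug AUC0.5–6 h (ng/g*h). These AUCs came from male C57BL/6 mice (n=3 per time point) given parent drug or equimolar prodrug at […] i.p. in DMSO, sampled at 0.5, 2 and 6 h. Parent acid was quantified by LC-MS/MS with d₆-sobetirome internal standard.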

Data set [2] in a line: AUC (0.5 to 6 hrs) in C57BL/6 mouse serum assessed as 2-(4-(4-hydroxy-3-isopropyl-5-((4-nitrophenyl)ethynyl)-benzyl)-3,5-dimethylphenoxy)acetic acid level at 9.14 umol/kg, ip by LC-MS/MS analysis. More on the design: time 0.5-6 hr, dose 9.14 umol/kg, route intraperitoneal. The following applies: in vivo. It counts as ADME, organism-based. In short, it runs like this: (§2)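 Male wild-type C57BL/6 mice (8−10 weeks, n=3 per time point) received parent drug or equimolar prodrug at […] i.p. in DMSO. Brain and serum were collected at 0.5, 2 and 6 h. Parent acid was quantified by LC-MS/MS against vehicle-tissue standard curves with d₆-sobetirome internal standard. AUC0.5–6 h was computed from the time course; mean ± SEM.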

A short description of data set [3]: Prodrug conversion in C57BL/6 mouse brain assessed as 2-(4-(4-hydroxy-3-isopropyl-5-((4-nitrophenyl)ethynyl)-benzyl)-3,5-dimethylphenoxy)acetic acid level at 9.14 umol/kg, ip measured after 1 hr in presence of FAAH inhibitor PF-3845 by LC-MS/MS analysis. The data set is classed as ADME, organism-based. To be noted: in vivo. The gist of the method: (§3)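 Male C57BL/6 mice (n=3) received PF-3845 at 1 mg/kg i.p., then prodrug at […] i.p. 1 h later; comparators received prodrug alone. Vehicle was DMSO. Whole brain was taken 1 h after prodrug and homogenized in water with d₆-sobetirome internal standard. It was extracted with EtOAc/MeCN and parent acid was measured by LC-MS/MS; mean ± SEM, 2-tailed unpaired t test.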

Data set [4] can be described thus: AUC (0.5 to 6 hrs) in C57BL/6 mouse brain assessed as 2-(4-(4-hydroxy-3-isopropyl-5-((4-nitrophenyl)ethynyl)-benzyl)-3,5-dimethylphenoxy)acetic acid level at 9.14 umol/kg, ip by LC-MS/MS analysis. The following applies: in vivo. The data set is classed as ADME, organism-based. Also noted: time upper 6 hr, time lower 0.5 hr, dose 9.14 umol/kg, route intraperitoneal. In short, it runs like this: as §2

Data set [5] is described as follows: AUC (0.5 to 6 hrs) in C57BL/6 mouse serum at 9.14 umol/kg, ip by LC-MS/MS analysis. The data set is classed as ADME, organism-based. Also noted: time upper 6 hr, dose 9.14 umol/kg, time lower 0.5 hr, route intraperitoneal. The following applies: in vivo. The gist of the method:
as §2

The conditions of data set [6]: mouse, in vivo, ip.
The next data set is described as follows: in vivo. To be noted: C57BL/6, mouse, brain/serum, ip, 9.14 umol/kg.
Another data set has as its system Mus musculus. Nature of the data set: In vivo agonist activity at RAR in C57BL/6 mouse assessed upregulation of Adam10 gene expression in brain at 9.14 umol/kg, ip administered once daily for 7 days by Trizol reagent based RT-qPCR analysis. The data set is classed as functional, organism-based. In short, it runs like this: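 Male C57BL/6 mice (n=5) were dosed once daily for 7 days i.p. with parent drug at […], equimolar prodrug, or vehicle. The vehicle was 1:1:8 Kolliphor:NMP:water. Target gene expression was compared between groups per tissue by 2-tailed unpaired t test.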
(In general: Real-time PCR tracks product formation cycle by cycle.)

Data set [7] in a line: Hepatotoxicity in C57BL/6 mouse assessed effect on Rarres2 gene expression at 9.14 umol/kg, ip administered once daily for 7 days by Trizol reagent based RT-qPCR analysis. The following applies: in vivo, 168 h.
A short description of data set [8]: AUC (0.5 to 6 hrs) in C57BL/6 mouse serum assessed as GW501516 level at 9.14 umol/kg, ip by LC-MS/MS analysis. Also noted: dose 9.14 umol/kg, time upper 6 hr, time lower 0.5 hr, route intraperitoneal. To be noted: in vivo. The data set is classed as ADME, organism-based. The gist of the method: as §2
Data set [9] can be described thus: AUC (0.5 to 6 hrs) in C57BL/6 mouse brain assessed as GW501516 level at 9.14 umol/kg, ip by LC-MS/MS analysis. The data set is classed as ADME, organism-based. More on the design: time 0.5-6 hr, dose 9.14 umol/kg, route intraperitoneal. The following applies: in vivo. In short, it runs like this:
as §2

Data set [10] can be described thus: Brain to serum concentration ratio, Kp of the compound in C57BL/6 mouse assessed as GW501516 level at 9.14 umol/kg, ip by LC-MS/MS analysis. The data set is classed as ADME, organism-based. The gist of the method: as §1
The nature of data set [11]: Prodrug conversion in C57BL/6 mouse brain assessed as GW501516 level at 9.14 umol/kg, ip measured after 1 hr in presence of FAAH inhibitor PF-3845 by LC-MS/MS analysis. The data set is classed as ADME, organism-based. The following applies: in vivo. In short, it runs like this:
as §3

As usually defined, the Kp is the ratio of the level in a tissue or fluid to that in plasma or blood. On to `CNC(=O)COc1cc(C)c(Cc2cc(C#Cc3ccc([N+](=O)[O-])cc3)c(O)c(C(C)C)c2)c(C)c1`, for which, in data set [1], the concentration ratio (Kp) is listed as 1.5. Moreover, the figures for the AUC in data set [2] and in data set [4] were 49.5 ng·h/g and 73.8 ng·h/g, respectively. In data set [3], the Drug metabolism entry is reported as “Metabolite_Notdetected”.
On to `CCCc1c(OCCCSc2ccc(CC(=O)O)cc2Cl)ccc2c(C(F)(F)F)noc12`, for which the AUC in data set [5] came to 2140 ng·h/g; in [6], 67.35 ng·h/g. Besides, in “in vivo”, the Kp turned out to be 0.03.
`Cc1cc(OCC(=O)O)cc(C)c1Cc1cc(C#Cc2ccc([N+](=O)[O-])cc2)c(O)c(C(C)C)c1`: the AUC in data set [5] was 756.9 ng·h/g; in [6], 11.9 ng·h/g. Also, the Kp in the data set “in vivo” came out at 0.016.
As for `CC1(C)CCSc2ccc(C#Cc3ccc(C(=O)O)cn3)cc21` [TAZAROTENIC ACID], the AUC in data set [5] amounted to 314.5 ng·h/g; in [6] it was 38.5 ng·h/g. In addition, in the data set with Mus musculus, the outcome was inactive. The molecule also displayed a Kp in the data set “in vivo” of 0.12. Moreover, in data set [7], the Activity entry is reported as “Toxic”.
Turning to `CC(C)(Oc1ccc(CCNC(=O)c2ccc(Cl)cc2)cc1)C(=O)O` [BEZAFIBRATE], the AUC stood at 420.7 ng·h/g in data set [5] and 5.5 ng·h/g in data set [6]. In “in vivo”, this molecule came in with a Kp of 0.013.
With `CNC(=O)COc1ccc(SCc2sc(-c3ccc(C(F)(F)F)cc3)nc2C)cc1C`, the AUC is 2705 ng·h/g in [8] and 146.3 ng·h/g in [9]. Besides, the Kp in data set [10] was 0.054. Moreover, in data set [11], the Drug metabolism result was “Metabolite_Detected”.
`Cc1cc(SCc2sc(-c3ccc(C(F)(F)F)cc3)nc2C)ccc1OCC(=O)O` [GW501516]: the AUC in [5] was found to be 2330 ng·h/g; in [6] it was 41.8 ng·h/g. In addition, the Kp in the data set “in vivo” came out at 0.018.
For the molecule `CC/C(=C(\c1ccc(O)cc1)c1ccc(/C=C/C(=O)O)cc1)c1ccccc1`, the AUC in data set [5] came to 169.3 ng·h/g; in data set [6] it was 228.2 ng·h/g. In addition, the Kp in the data set “in vivo” stood at 1.35.
